# ABCB1 block = inhibitors of human ABCB1 transporter, ABCG2 counter-screen; inhibition, % at 6.6 µM; CCRF-Adr cells, JC-1 efflux, flow cytometry; 190,000 compounds, 0.067% hits; in the data active means inhibition above about 40%;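 further: higher value means more JC-1 retained so stronger ABCB1 efflux block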
# ABCG2 inh = inhibitors of human ABCG2 transporter, ABCB1 counter-screen. Q9UNQ0. IgMXP3 cells, JC-1 efflux, flow cytometry. inhibition, % at 6.6 µM. 190,000 compounds, 0.1% hits;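 active means inhibition above 80%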
# Target sequence (Q9UNQ0 whole entry, looked up): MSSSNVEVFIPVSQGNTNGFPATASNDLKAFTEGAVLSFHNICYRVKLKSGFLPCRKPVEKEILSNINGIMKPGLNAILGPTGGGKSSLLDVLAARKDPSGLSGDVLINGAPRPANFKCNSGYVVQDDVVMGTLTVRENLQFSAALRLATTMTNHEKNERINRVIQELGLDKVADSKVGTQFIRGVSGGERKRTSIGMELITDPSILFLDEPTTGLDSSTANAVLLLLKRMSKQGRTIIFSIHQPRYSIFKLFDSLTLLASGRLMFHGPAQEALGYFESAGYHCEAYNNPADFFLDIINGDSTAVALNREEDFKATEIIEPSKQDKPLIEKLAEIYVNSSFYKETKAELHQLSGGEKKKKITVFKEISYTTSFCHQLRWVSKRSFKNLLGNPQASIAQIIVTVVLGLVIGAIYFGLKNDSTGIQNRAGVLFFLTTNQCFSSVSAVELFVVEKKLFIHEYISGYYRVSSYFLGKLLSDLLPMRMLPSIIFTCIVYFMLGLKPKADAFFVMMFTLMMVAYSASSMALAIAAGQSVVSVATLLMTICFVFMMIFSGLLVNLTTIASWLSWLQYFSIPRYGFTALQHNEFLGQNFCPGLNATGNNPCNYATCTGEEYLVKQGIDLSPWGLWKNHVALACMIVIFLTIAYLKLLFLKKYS
#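 Test system: IgMXP3 (ABCG2) plus far-red-tagged CCRF-Adr (ABCB1) cells / Amount: 3 million cells/mL in well / Reagent: JC-1 transporter substrate / Timing: 10 min compound exposure, 25 °C / Signal: flow cytometry, 530 nm JC-1 signal / Read-out: percent efflux inhibition, scaled nicardipine 100% to DMSO 0% / Benchmarks: nicardipine as high control, DMSO as low control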
# ROMK primary = human ROMK K+ channel modulation, primary screen | B-score at 10 µM | P48048 | Tet-inducible ROMK, thallium flux fluorescence; actives lie on both sides | AID 1918 | 130,000 compounds, 2% hits;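 active means signal ratio slope over the read window, or its plate-corrected B-score, at least 3 SD from the plate mean, either direction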;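 further: B-score of the F/F0 ratio slope over 7 to 12 s after thallium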
# Cl transport mod = modulates chloride dependent transport by human KCC2 | Q9H2X9 | KCC2 cells, thallium flux FluoZin-2 fluorescence | B-score of Tl+ flux slope (higher = more flux/activation; lower = inhibition) at 10 µM | 190,000 compounds, 2.2% hits | AID 1456;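 active means thallium flux slope and its plate-corrected score both differing from the plate sample mean at a set confidence after two filtering rounds, in either direction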;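 further: slope of fluorescence scaled to starting intensity during 10 to 20 s after thallium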
# PMI activator = phosphomannose isomerase (human) activation | P34949 | purified human PMI, coupled resazurin fluorescence, 20 min; stronger effect = higher value; 1 = vehicle control, 0 substrate-free wells | activation factor at 20 µM | 190,000 compounds, 0.005% hits | AID 1214;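 active means activation factor of 2 or more at 20 µM, relative to plate controls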
# PMI act hi M6P = PMI (human) activation, high substrate; coupled PMI enzyme assay, resazurin fluorescence, 20 min; stronger effect = higher value; 1 = untreated enzyme, 0 = substrate-free blank; 190,000 compounds, 0.34% hits; activation factor at 20 µM; P34949;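 active means activation factor of 2 or more at 20 µM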
#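 Test system: human phosphomannose isomerase with PGI, G6PDH, diaphorase coupling enzymes; Amount: PMI at 15 ng/mL final; Reagent: Mannose-6-phosphate 1.0 mM (near-saturating) plus 0.22 mM NADP+; Timing: 20 min, room temperature; Technique: resorufin fluorescence at Ex 544/Em 590 nm; Dosing: 20 µM single dose.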
# KCC2 secondary = KCC2 (human) modulation, secondary assay; 3,700 compounds, 15% hits; HEK293-KCC2, thallium flux, FluoZin2 fluorescence; stronger effect = higher value; normalised thallium flux (F/F0 slope) at 10 µM; shares compounds with Cl transport mod;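 active means thallium flux slope above the same plate's solvent-only control mean plus 3 SD; inconclusive means the two replicate wells disagree; inactive means no significant difference from solvent-only control wells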
# KCC2 bumet counter = thallium flux despite bumetanide block in KCC2 cells, secondary assay 3; 3,700 compounds, 49% hits; shares compounds with Cl transport mod; normalized thallium flux at 10 µM; AID 1714; HEK293-KCC2 + bumetanide/ouabain, thallium flux FluoZin2; stronger effect = higher value;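 active means thallium entry rate above the same plate's blocked-transporter control wells by more than 3 SD; inconclusive means the two repeat wells disagree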;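 further: raw slope of fluorescence over initial fluorescence between 10 and 20 s after thallium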
# KCC2 sec2 = KCC2 (human) modulation, second secondary assay | shares compounds with Cl transport mod | HEK293-KCC2, thallium flux FluoZin2 fluorescence; actives lie on both sides; F/F0 rise rate, 10–20 s post-thallium | normalized thallium flux at 10 µM | 3,700 compounds, 23% hits | AID 1715;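 active means thallium flux slope more than 3 SD above or below the plate's solvent-only control mean, mostly below; inconclusive means the two repeat wells disagreed; inactive means no significant shift from solvent-only controls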
# HEK counter1 = acts in parental HEK cells, KCC2 counter-screen; shares compounds with Cl transport mod; HEK293 parental cells, thallium flux FluoZin2, ouabain; baseline-ratio fluorescence slope, 10–20 s after thallium; thallium flux rate (normalised fluorescence) at 10 µM; 3,700 compounds, 46% hits;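 active means thallium flux rate significantly above the same plate's solvent-only control wells, beyond their mean plus 3 SD; inconclusive means the two replicate wells gave conflicting results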
# KCC2 retest ouab = KCC2 (human) modulation, ouabain retest; shares compounds with Cl transport mod; HEK293-KCC2, thallium flux FluoZin2 fluorescence; bidirectional: low = inhibitor, high = activator; raw Tl+ flux slope (below DMSO = inhibition, above = activation) at 10 µM; 3,700 compounds, 48% hits; AID 1717;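 active means thallium flux slope beyond 3 SD from same-plate DMSO control mean in most replicates, usually higher, sometimes lower; inconclusive means repeat tests gave conflicting results; inactive means no significant difference from controls in most replicates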;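 further: slope of initial-normalized fluorescence between seconds 10 and 20 after thallium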
# HEK counter2 = counter-screen for KCC2 modulators: effect in parental HEK293 cells | 3,700 compounds, 33% hits | thallium flux FluoZin-2 fluorescence slope | shares compounds with Cl transport mod | AID 1718 | thallium flux slope at 10 µM;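 active means thallium flux slope above the same plate's solvent-control mean plus 3 SD in both duplicate wells; inconclusive means duplicate wells that disagreed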;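 further: run without ouabain in cells lacking the KCC2 cotransporter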
# A number is an active result; n = inactive; u = inconclusive; x = not tested or not shown. In the library only some 3.3% were active in any assay of this set; here they are far more common.
SMILES,ABCB1 block,ABCG2 inh,ROMK primary,Cl transport mod,PMI activator,PMI act hi M6P,KCC2 secondary,KCC2 bumet counter,KCC2 sec2,HEK counter1,KCC2 retest ouab,HEK counter2
Cn1nnnc1SCc1csc(C2C(C#N)=C(N)OC3=C2C(=O)CCC3)c1 (centres undefined),n,n,n,n,n,n,x,x,x,x,x,x
CC(=O)NCC1CCCN(Cc2cn(-c3ccccc3)nc2-c2ccc3c(c2)OCO3)C1 (centres undefined),n,n,x,n,n,n,x,x,x,x,x,x
Cc1c(/C=N/NC(=O)c2ccc(O)cc2)c2ccccn2c1C(=O)c1ccc(F)cc1,n,n,n,n,n,n,x,x,x,x,x,x
Cc1[nH]n(-c2ccccc2)c(=O)c1C(=O)c1ccc(Cl)cc1,x,x,x,11.3,x,x,n,0.0214,0.0399,0.022,0.0301,0.0242
O=C(Nc1ccccc1N1CCOCC1)c1ccccc1NS(=O)(=O)c1ccc(F)cc1,n,n,n,n,n,n,x,x,x,x,x,x
O=C(NNC(=S)NC(=O)c1ccccc1[N+](=O)[O-])c1ccc(Cl)cc1Cl,n,n,n,4.9,n,n,n,0.016,n,0.014,u,n
CCOC(=O)/C(C#N)=C/C=C1\C=Cc2ccccc2N1CC,n,n,n,n,n,n,x,x,x,x,x,x
CSc1ccc(CNCCCN(C)C)cc1,n,n,n,n,n,n,x,x,x,x,x,x
COc1ccccc1OCCOCCOc1c(C)cc(C)cc1Br,n,n,x,-5.4,n,n,n,n,n,n,n,n
Cc1ccc(NC(=S)N(Cc2ccco2)C2CCN(C(C)C)CC2)cc1,n,n,n,n,n,n,x,x,x,x,x,x
Cc1nc(NC(=S)NC(=O)c2cccs2)ccc1Br,n,n,n,36.1,n,n,0.0139,0.115,n,0.0381,0.0416,0.0123
Fc1ccccc1N=C1NN=C(c2ccccc2)CS1,n,n,n,n,n,n,x,x,x,x,x,x
Cc1c(Cl)cccc1NC(=S)NNc1ncc(C(F)(F)F)cc1Cl,n,n,n,5.5,n,n,n,0.049,u,0.018,0.038,0.021
O=C(CSc1nc2ccccc2c(=O)n1Cc1ccc(F)cc1)NCc1cccs1,n,n,x,27,n,n,n,0.0312,0.0498,0.0353,0.0384,0.0359
CC1CC(=O)c2cnc(Nc3cccc(C(F)(F)F)c3)nc2C1 (centres undefined),n,n,x,-3,n,n,0.012,u,n,n,n,n
Cc1cc(=O)[nH]c(SCC(=O)Nc2ccc(Br)cc2)c1C#N,n,n,n,-2.9,n,n,n,n,0.0229,0.006,0.0151,u
N#C/C(=C1\CCCN1)c1nc2ccccc2c(=O)[nH]1,n,n,n,x,n,n,x,x,x,x,x,x
O=C(N/N=C/c1cc(Br)cc(Br)c1O)c1ccncc1,n,n,x,-4.52,n,n,n,0.000551,0.0171,0.00277,0.0078,0.00456
CCCCC(=O)NC(=S)NNC(=O)c1ccc(Cl)cc1Cl,n,n,n,33,n,n,0.0099,0.069,0.04,0.048,0.057,0.029
CSc1sc(-c2n[nH]c(=S)n2C)c2c1C=CCC2,x,x,n,4.3,x,x,n,0.015,n,0.0093,u,u
O=C(CSc1nc2ccccc2s1)Nc1ccc(N2CCOCC2)c(Cl)c1,n,n,x,n,n,n,x,x,x,x,x,x
CS(=O)(=O)Cc1cc(N2CCCC2)nc(-c2ccccc2)n1,n,n,n,n,n,n,x,x,x,x,x,x
CCOc1ccc(CC(=N)C2=C(O)CC(C)(C)CC2=O)cc1OCC,n,n,n,-4.29,n,n,n,n,n,n,n,u
CCCCn1c(NS(=O)(=O)c2ccc(C)cc2)c(S(=O)(=O)c2ccccc2)c2nc3ccccc3nc21,n,n,x,-6.46,n,n,n,0.017,n,u,u,n
COc1ccc(C(=O)Nc2cccc3cccnc23)cc1OC,n,n,n,-6.28,n,n,n,n,n,n,n,n
SMILES,ABCB1 block,ABCG2 inh,ROMK primary,Cl transport mod,PMI activator,PMI act hi M6P,KCC2 secondary,KCC2 bumet counter,KCC2 sec2,HEK counter1,KCC2 retest ouab,HEK counter2
O=C(NNC1=C(C(=O)C(F)(F)F)CCC1)c1ccccc1O,n,n,n,n,n,n,x,x,x,x,x,x
CC(C)Cc1cc(C(=O)Nc2sc3c(c2C#N)CCCC3)no1,n,n,x,4.07,n,n,n,0.0188,n,u,u,u
COc1ccc(C(=O)/C=C(/C)N(C)C)cc1,n,n,x,n,n,n,x,x,x,x,x,x
COCCN1C(=O)N[C@@H](CCc2ccccc2)C(C(C)=O)=C1C,n,n,n,6,n,n,n,n,0.025,n,n,n
CCCCCC(=O)NC(=S)Nc1ccc(Cl)cn1,n,n,n,8.3,n,n,n,0.013,n,0.016,u,0.018
CCOc1ccc(CNCCNC(=O)c2nonc2N)cc1,n,n,n,n,n,n,x,x,x,x,x,x
CN(Cc1cn(-c2ccccc2)nc1-c1ccc2c(c1)OCO2)Cc1nccn1C,n,n,n,n,n,n,x,x,x,x,x,x
C/C(=N\NC(=O)c1cc(Br)ccc1O)c1cccs1,n,n,n,15,n,n,n,0.031,0.0431,0.0304,0.0369,0.0335
Cc1csc(NC(=O)CSc2nnc(-c3cccs3)n2C)n1,n,n,n,-3,n,n,n,n,n,n,n,n
O=C(CSc1nnc(-c2c[nH]c3ccccc23)o1)N1CCCCC1,n,n,x,-3.1,n,n,n,u,0.029,n,0.021,n
C=CCn1c(CCNC(=O)c2cccs2)nnc1SCC(=O)c1ccc(Cl)cc1,n,n,n,n,n,n,x,x,x,x,x,x
COc1cc(C(=O)OCC(=O)c2cc(C)n(C)c2C)cc(OC)c1OC,n,n,n,6.7,n,n,n,n,n,n,n,n
Cc1nnc(SCC(=O)N(C)c2ccccc2)n1Cc1ccccc1,n,n,n,n,n,n,x,x,x,x,x,x

# Source: PubChem
